The record followed here is ChEMBL document CHEMBL1123403, “Pyrazolo[4,5-c]quinolines. 2. Synthesis and specific inhibition of benzodiazepine receptor binding” (J Med Chem, 1986).

The first experiment concerns the target GABA-A receptor; anion channel. The experiment in a line: Inhibitory concentration against [3H]flunitrazepam binding to Benzodiazepine receptor in bovine brain membranes. It counts as cell membranes. The method, boiled down:
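Membranes were made by homogenizing in ice-cold 0.32 M sucrose with protease inhibitors, spinning at 48000g, and osmotically shocking in 50 mM Tris-HCl. Membranes (0.4-0.5 mg protein, Lowry) were incubated with 1.0 nM [3H]flunitrazepam in 50 mM Tris-HCl at 0 °C for 90 min, then filtered and counted by scintillation. Nonspecific binding was defined with 10 μM diazepam. IC50 came from log-probit analysis of 4-6 concentrations, each in triplicate.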
Take `Cc1nn(-c2ccc(Cl)cc2)c2c1c(=O)n(C)c1ccccc21`: the concentration for half-maximal inhibition (IC50) was found to be 2.7 µM.

Molecule `Cc1nn(-c2cccc(Cl)c2)c2c1c(O)nc1ccccc12` had an IC50 of 4.4 µM.

Turning to `Cc1nn(-c2ccc(Cl)cc2)c2c1c(O)nc1ccccc12`, the IC50 came out at 22 µM.

In the case of `Cc1nn(-c2cccc(Cl)c2)c2c1c(=O)n(C)c1ccccc21`, the IC50 amounted to 1 µM.

In turn, `Cc1cccc(-n2nc(C)c3c(O)nc4ccccc4c32)c1` yielded an IC50 of 9 µM.

`Cc1cccc(-n2nc(C)c3c(=O)n(C)c4ccccc4c32)c1` returned an IC50 of 0.26 µM.

`Cc1nn(-c2ccccc2)c2c1c(=O)n(C)c1ccccc21` came in with an IC50 of 3.4 µM.

The target of the next experiment is GABA-A receptor; anion channel (Bos taurus) (UniProt P10063+P08220+P20237+P08219+P10064+P22300). In words: Inhibition of specific [3H]flunitrazepam binding to Benzodiazepine receptor in bovine brain membranes at 34 uM. It counts as cell membranes.
`Cc1nn(-c2ccc(Cl)cc2)c2c1c(=O)n(C)c1ccccc21` showed an inhibition of 78%.

Take `Cc1nn(-c2ccc(Cl)cc2)c2c1c(N1CCN(C)CC1)nc1ccccc12`: the inhibition stood at 23%.

In the case of `Cc1nn(-c2cccc(Cl)c2)c2c1c(O)nc1ccccc12`, the inhibition was 94%.

Turning to `Cc1cccc(-n2nc(C)c3c(N4CCN(C)CC4)nc4ccccc4c32)c1`, the inhibition amounted to 44%.

On to `Cc1nn(-c2cccc(Cl)c2)c2c1c(Cl)nc1ccccc12`, for which the inhibition amounted to 21%.

The molecule `Cc1nn(-c2cccc(Cl)c2)c2c1c(N1CCN(C)CC1)nc1ccccc12` had an inhibition of 49%.

On to `Cc1cccc(-n2nc(C)c3c(N4CCOCC4)nc4ccccc4c32)c1`, for which the inhibition came to 7%.

Take `Cc1nn(-c2ccc(Cl)cc2)c2c1c(O)nc1ccccc12`: the inhibition worked out at 70%.

The molecule `Cc1nn(-c2cccc(Cl)c2)c2c1c(=O)n(C)c1ccccc21` came in with an inhibition of 96%.

Regarding `COc1nc2ccccc2c2c1c(C)nn2-c1cccc(Cl)c1`, the inhibition is 18%.

`Cc1ccc(-n2nc(C)c3c(O)nc4ccccc4c32)cc1` returned an inhibition of 65%.

In turn, `Cc1cccc(-n2nc(C)c3c(O)nc4ccccc4c32)c1` registered an inhibition of 97%.

The molecule `Cc1ccc(-n2nc(C)c3c(=O)n(C)c4ccccc4c32)cc1` showed an inhibition of 63%.

Regarding `Cc1cccc(-n2nc(C)c3c(=O)n(C)c4ccccc4c32)c1`, the inhibition was determined as 95%.

`Cc1[nH]nc2c1c(=O)[nH]c1ccccc12` displayed an inhibition of 47%.

Take `Cc1nn(-c2cccc(Cl)c2)c2c1c(N1CCOCC1)nc1ccccc12`: the inhibition came to 24%.

Molecule `Cc1nn(-c2ccccc2)c2c1c(N1CCN(C)CC1)nc1ccccc12` showed an inhibition of 41%.

As for `Cc1cccc(-n2nc(C)c3c(Cl)nc4ccccc4c32)c1`, the inhibition amounted to 21%.

As to `Cc1nn(-c2ccccc2)c2c1c(N1CCOCC1)nc1ccccc12`, the inhibition is 8%.

As to `Cc1nn(-c2ccccc2)c2c1c(=O)n(C)c1ccccc21`, the inhibition worked out at 85%.

In turn, `Cc1nn(-c2ccccc2)c2c1c(O)nc1ccccc12` registered an inhibition of 62%.

Broadly, the IC50 is the concentration that inhibits the measured activity by half. Usually inhibition stands for the relative decrease from the control value, in per cent. Lower therefore signals a weak effect.
